# Screening data from PubChem.
# This is a sample that favours compounds with a hit; in the whole collection about 2.3% have one here.
# ADAM17 inh: inhibitors of human ADAM17. P78536. recombinant ADAM17, EDANS/DABCYL FRET peptide cleavage. inhibition, % at 6.95 µM. 370,000 tested, 0.83% active;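 active means inhibition above the mean of compounds lying between control limits plus 3 SD, set per campaign, cut at about 8.5% in these data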
# Tn6 DDE FP: inhibitors of Tn6 peptide binding to human fibrin DD(E) | Fibrin DD(E) TRITC-Tn6 fluorescence polarization displacement | inhibition, % at 8.3 µM | 370,000 tested, 0.21% active | AID 720509;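 active means inhibition above a per-campaign cutoff: mean of compounds within control limits plus 3 SD, cut at about 15% in these data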
# DDE Tn7 FP inh: disrupts Tn7 cyclic peptide binding to fibrin D-Dimer-E complex; P02675; FP displacement of FITC-Tn7 peptide from fibrin DD(E); 0% = median of compound wells per plate; inhibition, % at 8.3 µM; 370,000 tested, 0.13% active; AID 720508;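 active means inhibition above the mean of compounds falling within the control limits plus 3 SD of them, cut at about 14% in these data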
#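 Also added: labelled Tn7 tracer, 0.1 µM; Assay system: human fibrin DD(E) protein; Amount: 2 µM fibrin DD(E); Schedule: 10 min compound pre-incubation, 3 h probe incubation at room temperature; Repeats: one replicate per compound; Read-out basis: percent inhibition; Measured by: fluorescence polarization of the labelled Tn7 tracer.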
# PLC-beta3 inh: inhibitors of human phospholipase C beta3; Q01970; Purified PLC-beta3, fluorogenic substrate, fluorescence; inhibition, % at 12.2 µM; 370,000 tested, 0.18% active; in the data active means inhibition above about 11%
# ADAM10 inh: inhibitors of human ADAM10. O14672. recombinant ADAM10, EDANS/DABCYL FRET peptide cleavage, 3 h. inhibition, % at 7 µM. 370,000 tested, 0.62% active. AID 720582;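 active means inhibition above a per-campaign cutoff equal to the mean of compounds falling between control-based bounds plus 3 SD, cut at about 20% in these data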
# PLCg1 inh: inhibitors of human phospholipase C gamma1; inhibition, % at 12.2 µM; AID 720700; P19174; purified PLC-gamma1, fluorogenic substrate, fluorescence; 370,000 tested, 0.84% active; in the data active means inhibition above about 9.5%
# Target sequence (P19174 whole entry, looked up): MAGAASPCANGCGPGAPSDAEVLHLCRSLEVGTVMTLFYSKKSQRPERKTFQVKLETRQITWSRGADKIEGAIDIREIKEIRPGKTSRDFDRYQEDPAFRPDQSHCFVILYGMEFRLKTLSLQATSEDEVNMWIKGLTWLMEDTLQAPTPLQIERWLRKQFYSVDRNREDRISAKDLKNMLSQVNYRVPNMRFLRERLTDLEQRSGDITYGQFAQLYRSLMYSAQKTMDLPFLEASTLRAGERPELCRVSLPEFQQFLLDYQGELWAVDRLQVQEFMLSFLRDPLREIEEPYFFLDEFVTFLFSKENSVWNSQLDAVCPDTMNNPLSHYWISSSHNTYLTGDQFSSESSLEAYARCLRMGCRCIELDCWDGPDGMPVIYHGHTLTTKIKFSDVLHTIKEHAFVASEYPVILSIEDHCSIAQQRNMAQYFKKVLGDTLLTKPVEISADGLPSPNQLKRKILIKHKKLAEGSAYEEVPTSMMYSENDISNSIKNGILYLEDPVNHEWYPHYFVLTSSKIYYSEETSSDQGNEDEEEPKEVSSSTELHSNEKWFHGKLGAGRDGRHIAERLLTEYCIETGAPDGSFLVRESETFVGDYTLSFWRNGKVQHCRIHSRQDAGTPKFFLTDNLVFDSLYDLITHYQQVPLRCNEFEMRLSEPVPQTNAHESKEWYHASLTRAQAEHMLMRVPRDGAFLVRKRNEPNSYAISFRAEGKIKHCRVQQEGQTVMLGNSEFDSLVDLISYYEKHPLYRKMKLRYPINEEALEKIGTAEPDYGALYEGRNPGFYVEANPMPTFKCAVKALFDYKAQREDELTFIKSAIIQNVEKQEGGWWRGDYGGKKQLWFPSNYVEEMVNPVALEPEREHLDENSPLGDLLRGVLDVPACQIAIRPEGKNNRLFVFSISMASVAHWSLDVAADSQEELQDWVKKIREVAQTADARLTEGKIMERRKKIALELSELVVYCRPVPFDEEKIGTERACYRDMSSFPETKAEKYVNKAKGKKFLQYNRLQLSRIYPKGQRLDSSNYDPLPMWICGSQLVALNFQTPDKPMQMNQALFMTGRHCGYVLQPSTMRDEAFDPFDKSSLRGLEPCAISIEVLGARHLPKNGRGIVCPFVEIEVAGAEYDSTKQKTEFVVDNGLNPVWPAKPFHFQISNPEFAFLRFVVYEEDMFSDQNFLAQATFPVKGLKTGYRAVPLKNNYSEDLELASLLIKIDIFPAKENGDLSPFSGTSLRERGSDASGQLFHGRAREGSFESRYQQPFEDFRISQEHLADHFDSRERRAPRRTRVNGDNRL
# ADAM10 confirm: human ADAM10 inhibition, confirmation; shares compounds with ADAM10 inh; ADAM10 QFRET peptide cleavage, EDANS fluorescence; inhibition, % at 6.95 µM; 2,100 tested, 1% active; AID 743208;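 active means inhibition above about 20% chosen separately for each screening run, limit read from the data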
# ADAM17 ctr: inhibits human ADAM17 in ADAM10 exosite counter-screen; shares compounds with ADAM10 inh; ADAM17 QFRET peptide cleavage, EDANS fluorescence; inhibition, % at 6.95 µM; 2,100 tested, 0.5% active; AID 743214;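 active means mean triplicate inhibition above the solvent-only control wells' mean plus 3 SD, cut at about 12% in these data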
# ADAM10 ctr: inhibits human ADAM10 in ADAM17 exosite counter-screen; AID 743256; recombinant ADAM10, EDANS/DABCYL FRET peptide cleavage, 3 h; 2,900 tested, 47% active; shares compounds with ADAM17 inh; inhibition, % at 6.95 µM;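 active means mean inhibition over the triplicate runs exceeds the activity threshold set in the earlier primary screen, cut at about 20% in these data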
# ADAM17 confirm: human ADAM17 inhibition, confirmation | recombinant ADAM17, EDANS/DABCYL QFRET peptide cleavage | AID 743257 | 2,900 tested, 65% active | inhibition, % at 6.95 µM | shares compounds with ADAM17 inh;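 active means mean inhibition across replicates above the hit cutoff set in the primary screen, cut at about 8.5% in these data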
# Hits are given with their value; - = inactive; . = no result given; ! = not confirmed by another sample.
SMILES,ADAM17 inh,Tn6 DDE FP,DDE Tn7 FP inh,PLC-beta3 inh,ADAM10 inh,PLCg1 inh,ADAM10 confirm,ADAM17 ctr,ADAM10 ctr,ADAM17 confirm
CCC(C)(C)C1CCc2[nH]nc(C(=O)O)c2C1 (centres undefined),-,-,-,-,-,-,.,.,.,.
Cc1ccccc1C(=O)N1CCC(C(=O)Nc2ccc(C(C)C)cc2)CC1,-,-,-,-,-,-,.,.,.,.
CNC(=S)N(CCc1c(C)[nH]c2ccc(C)cc12)Cc1cccs1,9.8,-,-,-,21.8,-,-,-,-,10.0
COc1ccc(NC(=O)c2cc(-c3cc(F)ccc3OC(C)C)n[nH]2)c(OC)c1,15,-,-,-,21,-,-,-,-,-
Cc1cc(C(=O)COC(=O)CC2Sc3ccccc3NC2=O)c(C)n1-c1ccccc1 (centres undefined),18,-,-,-,28,-,-,-,21,12
Cc1oc2c(cc(NS(=O)(=O)c3cccs3)c3ccccc32)c1C(=O)OC(C)C,9.7,-,-,-,23.6,-,-,-,37.7,14.4
CC(C)CC(=O)NC(=S)Nc1ccc(CN2CCOCC2)cc1,-,-,-,-,-,-,.,.,.,.
C=CCN(c1ccccc1OC)S(=O)(=O)c1cccc(C(=O)OCC(=O)c2c[nH]c3ccccc23)c1,8.8,-,-,-,22.6,-,-,-,31.8,19.2
CCn1c(SCC(=O)NN=Cc2c(C)nn(-c3ccccc3)c2C)nnc1-c1ccc(OC)c(OC)c1,-,-,-,-,-,-,.,.,.,.
CCCCCCCCN1C(=O)[C@H](CC(=O)NCc2ccc(OC)c(OC)c2)C[C@@]2(C(=O)OC)CC(C)(C)CC=C12,8.7,-,-,-,24,-,-,-,32,15
Cc1ccc(C)c(SCC(=O)Nc2cccc(S(=O)(=O)NC3=NCCCCC3)c2)c1,-,-,-,-,-,-,.,.,.,.
COC(=O)c1ccc(N2CCC(c3cc(-c4ccc(OC)cc4)n[nH]3)CC2)c([N+](=O)[O-])c1,11.7,-,-,-,28.6,-,-,-,34.7,18.5
CCN(CC)S(=O)(=O)c1ccc(C)c(NC(=S)NNC(=O)C2CC2)c1,9.7,-,-,-,24,-,-,-,-,-
CSc1ncccc1C(=O)OCn1nnc2ccccc2c1=O,-,-,-,-,-,-,.,.,.,.
CC(O)(c1ccc(F)c(F)c1)c1nc(-c2cccc(C(F)(F)F)c2)cs1 (centres undefined),11.0,-,-,-,26.3,-,-,-,32.7,16.8
Cc1ccc(CN2CCC[C@]3(N[C@H](c4ccc(C(F)(F)F)cc4)[C@@H]4C(=O)N(Cc5ccccc5)C(=O)[C@@H]43)C2=O)cc1,9.7,-,-,-,20,-,-,-,38,22
CCOc1ccc(CNc2nnnn2C)cc1,-,-,-,-,-,-,.,.,.,.
O=C(Nc1nc(-c2ccc(S(=O)(=O)N3CCOCC3)cc2)cs1)c1ccccc1,10.8!,-,-,-,21.0!,-,-,-,-,-
Cc1ccc([C@H]2N[C@]3(CCCN(Cc4ccc(C(F)(F)F)cc4)C3=O)[C@H]3C(=O)N(Cc4ccccc4)C(=O)[C@@H]23)cc1,12,-,-,-,28,-,-,-,34,20
CC(C)Cn1c(-c2ccc(Br)cc2)c[nH]c1=S,14.4,-,-,-,25.9,-,-,-,-,9.0
